The text below walks through data of ChEMBL document CHEMBL4371052, “Diarylcarbonates are a new class of deubiquitinating enzyme inhibitor” (Bioorg Med Chem Lett, 2019).

Structures are written as SMILES. The source made the active and inactive calls. The calls are words filed in the database; no cut-off is given here.

In assay [1] the target is T1, Ubiquitin carboxyl-terminal hydrolase isozyme L3 (Homo sapiens) (UniProt P15374).
T1 sequence (whole entry): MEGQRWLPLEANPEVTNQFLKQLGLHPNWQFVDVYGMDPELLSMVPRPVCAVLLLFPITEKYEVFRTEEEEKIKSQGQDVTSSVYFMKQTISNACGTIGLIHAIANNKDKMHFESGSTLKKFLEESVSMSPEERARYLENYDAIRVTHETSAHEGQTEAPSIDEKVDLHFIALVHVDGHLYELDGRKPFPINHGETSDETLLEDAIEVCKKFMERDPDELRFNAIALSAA
Description: Inhibition of UCHL3 in HEK293T cell lysates at 25 uM using HA-tagged vinyl-sulfone as substrate measured after 2 to 30 mins by Western blot analysis. The assay is classed as subcellular. The note with it: Lysate. The gist of the method: (§1)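 HEK 293T lysate (1.5 mg/ml) given compound (25 μM) or DMSO at the same time as HA-Ub-VS (1.5 μM). Aliquots withdrawn over time were run on SDS-PAGE and immunoblotted for HA.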
Background: Immunoblotting shows a protein as a band on a membrane.

Assay [2] deals with Ubiquitin carboxyl-terminal hydrolase 9X (Homo sapiens) (UniProt Q93008). Description: Inhibition of recombinant His6-tagged USP9x catalytic domain (unknown origin) assessed as association constant using Ub-AMC as substrate by fluorescence assay.
Sequence of Ubiquitin carboxyl-terminal hydrolase 9X (Homo sapiens) (Q93008 whole entry, the tested form may be a part): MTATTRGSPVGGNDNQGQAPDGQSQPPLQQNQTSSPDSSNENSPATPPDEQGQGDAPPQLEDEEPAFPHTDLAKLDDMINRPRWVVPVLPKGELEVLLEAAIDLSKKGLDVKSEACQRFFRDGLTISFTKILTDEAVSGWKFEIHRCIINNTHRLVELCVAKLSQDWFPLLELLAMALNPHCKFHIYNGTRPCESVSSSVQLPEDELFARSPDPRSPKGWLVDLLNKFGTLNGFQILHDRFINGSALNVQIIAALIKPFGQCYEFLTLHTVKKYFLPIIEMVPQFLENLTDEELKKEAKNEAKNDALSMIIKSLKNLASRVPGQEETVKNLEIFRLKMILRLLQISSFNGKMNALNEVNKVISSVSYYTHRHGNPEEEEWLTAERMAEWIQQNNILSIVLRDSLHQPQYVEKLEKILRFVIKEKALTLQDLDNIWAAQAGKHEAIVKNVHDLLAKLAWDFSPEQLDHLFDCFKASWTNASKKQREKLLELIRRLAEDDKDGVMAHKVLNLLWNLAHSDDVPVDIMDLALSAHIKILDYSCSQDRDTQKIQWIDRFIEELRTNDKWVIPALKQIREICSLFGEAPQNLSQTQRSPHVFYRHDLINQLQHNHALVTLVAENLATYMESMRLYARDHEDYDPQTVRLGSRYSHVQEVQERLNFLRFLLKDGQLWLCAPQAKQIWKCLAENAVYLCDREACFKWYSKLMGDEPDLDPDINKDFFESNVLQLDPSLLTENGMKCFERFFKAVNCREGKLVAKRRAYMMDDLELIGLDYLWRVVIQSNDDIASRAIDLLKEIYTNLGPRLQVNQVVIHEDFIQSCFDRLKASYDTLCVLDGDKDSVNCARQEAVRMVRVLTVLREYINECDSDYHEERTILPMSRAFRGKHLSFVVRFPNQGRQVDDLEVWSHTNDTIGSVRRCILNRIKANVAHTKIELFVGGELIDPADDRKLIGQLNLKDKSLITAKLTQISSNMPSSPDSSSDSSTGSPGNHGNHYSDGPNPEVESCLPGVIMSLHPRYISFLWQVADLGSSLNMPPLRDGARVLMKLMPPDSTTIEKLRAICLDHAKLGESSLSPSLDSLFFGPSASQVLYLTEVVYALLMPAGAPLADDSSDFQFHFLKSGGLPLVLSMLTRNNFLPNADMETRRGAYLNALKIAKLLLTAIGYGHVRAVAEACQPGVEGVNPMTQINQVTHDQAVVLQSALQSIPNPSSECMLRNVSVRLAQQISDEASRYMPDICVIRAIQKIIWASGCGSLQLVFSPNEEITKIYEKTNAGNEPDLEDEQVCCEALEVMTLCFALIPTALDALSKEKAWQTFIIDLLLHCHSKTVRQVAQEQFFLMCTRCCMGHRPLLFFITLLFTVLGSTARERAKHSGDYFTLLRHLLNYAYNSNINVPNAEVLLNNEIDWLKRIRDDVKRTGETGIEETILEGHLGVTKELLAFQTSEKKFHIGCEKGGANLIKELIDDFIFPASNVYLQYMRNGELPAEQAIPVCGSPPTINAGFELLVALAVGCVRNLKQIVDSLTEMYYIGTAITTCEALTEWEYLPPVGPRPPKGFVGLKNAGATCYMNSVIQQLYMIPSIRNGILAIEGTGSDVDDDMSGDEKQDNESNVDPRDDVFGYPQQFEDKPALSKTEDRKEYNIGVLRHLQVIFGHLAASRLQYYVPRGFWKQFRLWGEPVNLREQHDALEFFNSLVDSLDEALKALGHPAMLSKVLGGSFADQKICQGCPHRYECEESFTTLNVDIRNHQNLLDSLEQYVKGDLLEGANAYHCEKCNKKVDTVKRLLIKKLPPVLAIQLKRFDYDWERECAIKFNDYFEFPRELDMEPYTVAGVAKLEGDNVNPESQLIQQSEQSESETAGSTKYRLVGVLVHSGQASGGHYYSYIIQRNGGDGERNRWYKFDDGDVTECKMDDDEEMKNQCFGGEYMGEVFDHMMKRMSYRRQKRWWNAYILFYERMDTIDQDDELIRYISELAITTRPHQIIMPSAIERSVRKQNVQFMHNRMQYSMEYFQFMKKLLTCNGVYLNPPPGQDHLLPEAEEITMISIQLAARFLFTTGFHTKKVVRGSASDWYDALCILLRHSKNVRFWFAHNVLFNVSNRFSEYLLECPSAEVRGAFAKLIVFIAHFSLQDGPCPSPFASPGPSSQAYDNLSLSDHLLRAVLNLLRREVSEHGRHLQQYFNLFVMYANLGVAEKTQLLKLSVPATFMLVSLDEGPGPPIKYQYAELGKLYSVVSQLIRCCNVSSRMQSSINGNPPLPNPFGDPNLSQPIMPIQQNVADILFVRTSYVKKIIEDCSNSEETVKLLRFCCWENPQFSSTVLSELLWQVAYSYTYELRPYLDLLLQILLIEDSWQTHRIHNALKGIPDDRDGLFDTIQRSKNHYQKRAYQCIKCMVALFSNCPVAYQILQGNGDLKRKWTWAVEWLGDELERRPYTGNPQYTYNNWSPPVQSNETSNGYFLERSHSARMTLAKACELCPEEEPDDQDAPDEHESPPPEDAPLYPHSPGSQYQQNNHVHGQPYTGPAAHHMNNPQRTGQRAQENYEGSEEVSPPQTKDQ
For assay [3], the target named is Ubiquitin carboxyl-terminal hydrolase 7 (Homo sapiens) (UniProt Q93009). Description: Inhibition of USP7 in human MCF7 cells assessed as decrease in Mdm2 expression at 25 uM after 4 hrs by Western blot analysis. Format: cell-based. The gist of the method:
(§2)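 MCF7 cells treated with compound for 4 h. Mdm2, p53 and p21 levels were determined by immunoblotting.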

Assay [4] relates to K562. Description: Cell cycle arrest in human K562 cells assessed as increase in accumulation at sub G1-phase after 24 hrs by propidium iodide staining based flow cytometry. The assay is classed as functional. The gist of the method:
(§3)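 K562 cells exposed to compound for 24 h, then analysed for cell cycle by FACS. Sub-G1 cells were counted as apoptotic, with the G1 fraction reported separately.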

Assay [5] addresses Ubiquitin carboxyl-terminal hydrolase 7 (Homo sapiens) (UniProt Q93009). Description: Inhibition of recombinant His6-tagged USP7 catalytic domain (unknown origin) using Ub-AMC as substrate by fluorescence assay. The settings on record: TDE = time-dependent effect.
The test system of assay [6] is K562. Description: Cell cycle arrest in human K562 cells assessed as increase in accumulation at G1-phase after 24 hrs by propidium iodide staining based flow cytometry. The assay is classed as functional. The gist of the method:
as §3
On the technique in general: Flow cytometry measures light scatter and fluorescence of single cells or particles in a stream.

The target in assay [7] is Ubiquitin carboxyl-terminal hydrolase 7 (Homo sapiens) (UniProt Q93009). Description: Inhibition of USP7 in human MCF7 cells assessed as increase in p53 expression after 4 to 48 hrs by Western blot analysis. Format: cell-based.
Sequence of Ubiquitin carboxyl-terminal hydrolase 7 (Homo sapiens) (Q93009 whole entry, looked up, the tested form may be a part): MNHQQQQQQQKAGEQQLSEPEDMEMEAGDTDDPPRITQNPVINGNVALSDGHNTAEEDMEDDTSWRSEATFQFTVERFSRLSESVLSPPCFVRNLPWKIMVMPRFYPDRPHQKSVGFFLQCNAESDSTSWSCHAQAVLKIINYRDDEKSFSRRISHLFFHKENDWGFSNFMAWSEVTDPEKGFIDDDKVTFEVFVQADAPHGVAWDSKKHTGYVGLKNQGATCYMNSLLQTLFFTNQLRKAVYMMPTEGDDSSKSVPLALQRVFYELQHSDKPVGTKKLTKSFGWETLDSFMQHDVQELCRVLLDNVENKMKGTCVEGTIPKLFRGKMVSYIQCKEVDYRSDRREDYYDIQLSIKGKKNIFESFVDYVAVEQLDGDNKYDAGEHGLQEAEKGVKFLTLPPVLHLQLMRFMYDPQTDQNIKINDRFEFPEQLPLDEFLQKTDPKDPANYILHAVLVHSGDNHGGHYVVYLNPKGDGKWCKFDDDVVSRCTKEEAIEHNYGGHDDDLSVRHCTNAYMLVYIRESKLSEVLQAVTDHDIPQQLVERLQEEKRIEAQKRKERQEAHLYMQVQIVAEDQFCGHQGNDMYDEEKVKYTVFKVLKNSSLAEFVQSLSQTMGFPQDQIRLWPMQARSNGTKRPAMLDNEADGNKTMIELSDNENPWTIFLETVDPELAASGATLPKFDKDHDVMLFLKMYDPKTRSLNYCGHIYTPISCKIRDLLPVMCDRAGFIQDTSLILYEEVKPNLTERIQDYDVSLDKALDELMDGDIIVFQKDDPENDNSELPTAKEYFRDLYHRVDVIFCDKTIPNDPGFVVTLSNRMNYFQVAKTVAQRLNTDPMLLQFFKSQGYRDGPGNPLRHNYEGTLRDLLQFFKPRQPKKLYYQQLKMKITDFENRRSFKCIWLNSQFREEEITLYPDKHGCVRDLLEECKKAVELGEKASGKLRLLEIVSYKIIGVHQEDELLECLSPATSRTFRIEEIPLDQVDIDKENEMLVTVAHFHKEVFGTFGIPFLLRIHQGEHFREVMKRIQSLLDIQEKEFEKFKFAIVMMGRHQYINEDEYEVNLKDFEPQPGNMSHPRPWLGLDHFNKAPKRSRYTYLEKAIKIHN
In assay [8] the target is T2, Ubiquitin carboxyl-terminal hydrolase 8 (Homo sapiens) (UniProt P40818).
T2 sequence (whole entry): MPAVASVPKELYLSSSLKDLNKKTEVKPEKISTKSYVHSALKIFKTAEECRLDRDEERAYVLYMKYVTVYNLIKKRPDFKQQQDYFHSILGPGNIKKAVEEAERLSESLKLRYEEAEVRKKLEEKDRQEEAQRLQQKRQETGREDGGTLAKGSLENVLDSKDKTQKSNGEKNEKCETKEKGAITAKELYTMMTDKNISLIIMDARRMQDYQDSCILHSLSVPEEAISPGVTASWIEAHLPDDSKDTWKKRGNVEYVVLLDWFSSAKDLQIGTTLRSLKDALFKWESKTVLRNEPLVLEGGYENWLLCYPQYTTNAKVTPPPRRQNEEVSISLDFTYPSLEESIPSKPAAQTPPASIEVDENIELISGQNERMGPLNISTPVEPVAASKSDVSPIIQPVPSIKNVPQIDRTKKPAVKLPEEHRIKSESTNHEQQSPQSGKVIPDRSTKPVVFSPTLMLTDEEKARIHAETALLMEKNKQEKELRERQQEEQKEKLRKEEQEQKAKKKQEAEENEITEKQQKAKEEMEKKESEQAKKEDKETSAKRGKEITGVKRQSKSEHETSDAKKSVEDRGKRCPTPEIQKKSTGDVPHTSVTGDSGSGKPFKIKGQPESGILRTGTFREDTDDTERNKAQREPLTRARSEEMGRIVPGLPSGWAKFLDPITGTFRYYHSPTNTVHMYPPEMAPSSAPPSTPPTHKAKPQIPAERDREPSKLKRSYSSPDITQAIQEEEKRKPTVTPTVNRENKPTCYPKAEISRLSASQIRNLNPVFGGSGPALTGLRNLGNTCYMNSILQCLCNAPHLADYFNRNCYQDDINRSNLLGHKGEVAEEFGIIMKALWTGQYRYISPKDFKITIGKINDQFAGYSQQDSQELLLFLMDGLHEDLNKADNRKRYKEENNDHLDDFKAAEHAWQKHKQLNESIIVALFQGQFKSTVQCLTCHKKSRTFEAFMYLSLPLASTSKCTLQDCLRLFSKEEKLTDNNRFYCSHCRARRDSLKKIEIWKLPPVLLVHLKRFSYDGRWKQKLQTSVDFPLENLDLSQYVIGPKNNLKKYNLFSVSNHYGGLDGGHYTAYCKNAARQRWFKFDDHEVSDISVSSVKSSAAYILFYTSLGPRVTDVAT
Description: Inhibition of USP8 in HEK293T cell lysates at 25 uM using HA-tagged vinyl-sulfone as substrate measured after 2 to 30 mins by Western blot analysis. The assay is classed as subcellular. The note with it: Lysate. A digest of the protocol:
as §1

Assay [9] deals with T2, Ubiquitin carboxyl-terminal hydrolase 8 (Homo sapiens). Description: Inhibition of USP8 in HEK293T cell lysates at 25 uM using HA-tagged vinyl-sulfone as substrate preincubated for 19 to 60 mins followed by substrate addition and measured after 19 to 25 mins by Western blot analysis. Format: subcellular. The settings on record: Lysate.
For assay [10], the system named is K562. Description: Inhibition of deubiquitinase in human K562 cells assessed as accumulation of K48-linked HMW-Ub protein at 50 uM measured after 2 hrs by Western blot analysis. The assay is classed as cell-based. The gist of the method:
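K562 cells exposed to compound at 50 μM for 2 h; K48-linked ubiquitin accumulation read by immunoblotting.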

Assay [11] concerns the target Ubiquitin carboxyl-terminal hydrolase 7 (Homo sapiens) (UniProt Q93009). Description: Inhibition of USP7 in human MCF7 cells assessed as accumulation of K48-Ub protein at 50 uM after 4 hrs by Western blot analysis. The assay is classed as cell-based. A digest of the protocol:
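MCF7 cells exposed to 50 μM compound for 4 h. K48-linked ubiquitin chains were detected by immunoblot.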

For assay [12], the system named is Ficin (Ficus carica). Description: Inhibition of fig ficin at 100 uM using Z-Arg-AMC as substrate preincubated for 30 mins followed by substrate addition by fluorescence assay.
Assay [13] addresses Pancreatic elastase (Sus scrofa) (UniProt P08419+P00772). Description: Inhibition of porcine pancreatic elastase. The assay is classed as protein assay.
In assay [14] the target is Ubiquitin carboxyl-terminal hydrolase 9X (Homo sapiens) (UniProt Q93008). Description: Inhibition of USP9x in HEK293T cell lysates at 25 uM using HA-tagged vinyl-sulfone as substrate preincubated for 19 to 60 mins followed by substrate addition and measured after 19 to 25 mins by Western blot analysis. Format: subcellular. The settings on record: Lysate.
The target of assay [15] is Ubiquitin carboxyl-terminal hydrolase 7 (Homo sapiens) (UniProt Q93009). Description: Inhibition of USP7 in human MCF7 cells assessed as increase in p21 expression at 25 uM after 4 hrs by Western blot analysis. Format: cell-based. The gist of the method: as §2
The target in assay [16] is Ubiquitin carboxyl-terminal hydrolase isozyme L1 (Homo sapiens) (UniProt P09936). Description: Inhibition of UCHL1 in HEK293T cell lysates at 25 uM using HA-tagged vinyl-sulfone as substrate measured after 2 to 30 mins by Western blot analysis. The settings on record: Lysate. Format: subcellular. The gist of the method: as §1
Sequence of Ubiquitin carboxyl-terminal hydrolase isozyme L1 (Homo sapiens) (P09936 whole entry, looked up): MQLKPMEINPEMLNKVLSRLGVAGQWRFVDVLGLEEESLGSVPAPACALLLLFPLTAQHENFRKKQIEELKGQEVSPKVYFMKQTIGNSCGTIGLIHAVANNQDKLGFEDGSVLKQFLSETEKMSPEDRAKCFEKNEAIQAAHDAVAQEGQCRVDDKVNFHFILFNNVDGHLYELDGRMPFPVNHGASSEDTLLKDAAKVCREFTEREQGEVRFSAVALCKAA
The target in assay [17] is Ubiquitin carboxyl-terminal hydrolase 7 (Homo sapiens) (UniProt Q93009). Description: Inhibition of USP7 in HEK293T cell lysates at 25 uM using HA-tagged vinyl-sulfone as substrate preincubated for 19 to 60 mins followed by substrate addition and measured after 19 to 25 mins by Western blot analysis. The assay is classed as subcellular. The settings on record: Lysate.

Regarding `NCc1ccc(OC(=O)Oc2ccc3ccccc3c2)cc1`, the inhibition result in assay [1], in assay [8], in assay [12], in assay [13] and in assay [16] was “inactive” in each case. The K in assay [2] came out at 49 M⁻¹ s⁻¹. Also, the inhibition entry in [3], in [9], in [10], in [11], in assay [14] and in [15] was “Active” in each case. The inhibition entry in assay [17] was “Active”. In addition, the Activity entry in assay [4] and in [6] was “Dose-dependent effect” each time. The inhibition entry in [5] was “Tde”. In [7], the result was Active.
